Measurements: ChEMBL document CHEMBL4513216, “Probing the Open Global Health Chemical Diversity Library for Multistage-Active Starting Points for Next-Generation Antimalarials” (ACS Infect Dis, 2020)

Assay: Toxicity liver stage against HepG2, at 10uM
Assay type: cell-based
Design: test concentration 10 uM, cell line HepG2-A16-CD81EGFP
Conditions: human, HepG2-A16-CD81EGFP cells; read-out: INHIBITION
Method in brief: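 Uninfected HepG2-A16-CD81EGFP cells, 3 × 10^3 per well, 1536-well, plated on prespotted compound at 10 μM final, parasite-free screening media added to match infected plates; puromycin 10 μM positive, DMSO 0.5% negative; run in parallel with 48 h PbLuc assay at 37 °C, 5% CO2; viability by CellTiter-Glo luminescence, normalized to controls.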

Cc1cnc(CN(Cc2ccccc2)CC(O)c2cccs2)cn1 (configuration not stated)
cytotoxicity at 10 µM: -15.4%

CN1CCN(C2CCN(Cc3nnc(C(C)(C)C)o3)CC2)C1=O
cytotoxicity at 10 µM: -16.2%

Cc1noc(C)c1-c1cccc(CC2CCN(C(=O)c3cc[nH]n3)C2)n1 (configuration not stated)
cytotoxicity at 10 µM: 2.31%

Cc1nn(C)c(C)c1-c1cnc(CC2CCNCC2)cn1
cytotoxicity at 10 µM: -13.7%

CC(C)c1cc(CN(C)C(=O)CN2CCCCC2=O)no1
cytotoxicity at 10 µM: 8.01%

N#Cc1cccc(N2CCCC3(CN(C(=O)[C@H]4CCCO4)CCO3)C2)c1 (some centres not stated)
cytotoxicity at 10 µM: 3.53%

Cc1cc(C)c(CNC(=O)N2CCCC2c2cc(C)on2)c(=O)[nH]1 (configuration not stated)
cytotoxicity at 10 µM: 1.1%

Cc1ccc2cc(C(=O)N3CCC(O)(C(F)(F)F)CC3)ccc2n1
cytotoxicity at 10 µM: -54.7%

O=C(c1cccs1)N1CC[C@H]2[C@@H]1CCC(=O)N2c1cccnc1
cytotoxicity at 10 µM: -74.3%

CCCc1ccc(C(=O)N2CCc3c(nc(C)nc3N(C)C)C2)cc1
cytotoxicity at 10 µM: -1.34%

O=C1CCCN1Cc1nnc2n1CCCN(C(=O)c1ccc[nH]1)C2
cytotoxicity at 10 µM: -107%

O=C(NC1CC1)N1CCc2ccc(=O)n(Cc3cccnc3)c2CC1
cytotoxicity at 10 µM: 0.995%

COc1cccc(CNC[C@H]2COCc3nc4cccnc4n32)n1
cytotoxicity at 10 µM: -1.57%

COCCC(=O)N1CCC(c2noc3nc(C)cc(C(F)(F)F)c23)CC1
cytotoxicity at 10 µM: 4.45%

O=C(c1cncs1)N1CCOCC(Cc2ccccn2)C1 (configuration not stated)
cytotoxicity at 10 µM: 0.105%

Cc1cnn(C2CCCN(C(=O)c3cnc4ccccc4n3)C2)c1 (configuration not stated)
cytotoxicity at 10 µM: -10.7%

Cn1ccc(NC2CCN(C3CC3)C2=O)n1 (configuration not stated)
cytotoxicity at 10 µM: 7.31%

CCc1ccccc1NC(=O)c1cnn(C)c1C
cytotoxicity at 10 µM: -2.52%

Cc1cccc(CSc2ncc(Br)c(C(=O)O)n2)c1
cytotoxicity at 10 µM: -9.41%

COc1coc(CN2CCCC3(CCC(=O)N(C4CC4)C3)C2)cc1=O (configuration not stated)
cytotoxicity at 10 µM: -39.9%

CN(Cc1nnnn1C1CC1)c1cccc2ccccc12
cytotoxicity at 10 µM: 8.38%

CCOc1ccc(C(=O)CCC(=O)N(C)Cc2snnc2C)cc1C
cytotoxicity at 10 µM: -2.29%

CCn1nc(C)cc1C(=O)NCc1nc(C)cc(C)n1
cytotoxicity at 10 µM: -0.745%

CC(C)(C)C(=O)N1CCC(n2cc(C3(O)CCCC3)nn2)CC1
cytotoxicity at 10 µM: 3.15%

CCC(C)C(=O)NS(=O)(=O)c1ccc(C#N)cc1C(F)(F)F (configuration not stated)
cytotoxicity at 10 µM: -5.25%

Cc1cnn(CC2CN(CC(=O)Nc3nnc(C)s3)CCO2)c1 (configuration not stated)
cytotoxicity at 10 µM: -0.472%

Cc1cc(CN2CC[C@H]3C(=O)N(c4cccnc4)CCO[C@H]3C2)no1
cytotoxicity at 10 µM: -66.8%

CCOCC(O)c1nc2c([nH]1)CC(C)(C)CNC2=O (configuration not stated)
cytotoxicity at 10 µM: 4.71%

Cc1nc(N2CCN(C(=O)c3ccsc3)CC2)c2cnn(C)c2n1
cytotoxicity at 10 µM: -10.6%

Cc1nc(C(=O)N2CCOC(Cc3ccccc3)C2)co1 (configuration not stated)
cytotoxicity at 10 µM: -3.24%

O=S(=O)(c1cccs1)N1CC[C@@H](O)[C@@H]1Cc1ccncc1
cytotoxicity at 10 µM: -72.8%

O=C(NCCN1CCCCC1CO)c1cc(-c2ccccc2)on1 (configuration not stated)
cytotoxicity at 10 µM: -5.53%

Cc1cccc(CN2CCC3(CCN(c4cccnc4)C3=O)C2)n1 (configuration not stated)
cytotoxicity at 10 µM: -1.63%

CN(CCCOc1ccc(F)cc1)Cc1nc2c(cnn2C)c(=O)[nH]1
cytotoxicity at 10 µM: -4.62%

Cc1cc(C)c(CNC(=O)NC2CCN(C(=O)C(C)C)CC2)c(C)c1
cytotoxicity at 10 µM: 9.46%

Cc1noc(CNC(=O)NCC2(C)CCCc3ccccc32)n1 (configuration not stated)
cytotoxicity at 10 µM: -1.17%

CCOC(=O)c1nc(COc2c(C)occc2=O)no1
cytotoxicity at 10 µM: 3.79%

CC(C)(C)c1nc(CN2CCC(c3ccnn3CCO)CC2)no1
cytotoxicity at 10 µM: -5.22%

COC1CCN(C(=O)CCn2cccn2)CC1
cytotoxicity at 10 µM: -13.4%

C[C@@H]1CN(Cc2cccnc2)C[C@]12CCN(CCN1CCCC1)C2=O
cytotoxicity at 10 µM: -6.04%

CCN(CC)C(=O)C1CCC2(CCNCC2)CO1 (configuration not stated)
cytotoxicity at 10 µM: -146%

O=C(NCCN1CCOCC1)c1cc(-c2ccc3c(c2)CCO3)n[nH]1
cytotoxicity at 10 µM: -2.95%

Cc1ccnc(CC(C)N(C)Cc2ccc3c(c2)OCCO3)c1 (configuration not stated)
cytotoxicity at 10 µM: -4.24%

CCc1nc(C2CCCN2c2ncc(C(F)(F)F)cc2Cl)no1 (configuration not stated)
cytotoxicity at 10 µM: 5.64%

Cc1cc(C)n(Cc2ccc(-c3noc(C(=O)NCCCO)n3)cc2)n1
cytotoxicity at 10 µM: -1.49%

CCN1c2ccc(-c3cncn3CCCn3ccnc3C)cc2CC1C (configuration not stated)
cytotoxicity at 10 µM: -1.25%

CC(C)N1CCCC(CNC(=O)Cc2csc(-c3cccnc3)n2)C1 (configuration not stated)
cytotoxicity at 10 µM: -51.5%

Cc1ccc(C(=O)NCCNC(=O)c2cncnc2C)cc1F
cytotoxicity at 10 µM: 3.91%

CCC(CC)C(=O)Nc1ccc2oc(=O)n(CCN(C)C)c2c1
cytotoxicity at 10 µM: -13.7%

COCCn1c(-c2cccc(OC)c2)cnc1NC(=O)NCCC(C)C
cytotoxicity at 10 µM: 12.9%

COc1cc(CN(C)C(=O)NC2CC2)ccc1SC
cytotoxicity at 10 µM: -8.01%

O=C(CC1COCCN1)NCCc1nc(-c2ccccn2)no1 (configuration not stated)
cytotoxicity at 10 µM: -0.849%

CNc1cncc(C2CCCN2Cc2ccnc(N3CCCC3)n2)n1 (configuration not stated)
cytotoxicity at 10 µM: -12.1%

CC(C)N(CCCNC(=O)C1CCCN(C(N)=O)C1)S(C)(=O)=O (configuration not stated)
cytotoxicity at 10 µM: -8.51%

O=C(c1cc(C2CC2)nc2onc(-c3ccccc3)c12)N1CCOCC1
cytotoxicity at 10 µM: -40.5%

CCc1nc(CC(=O)Nc2cnn(CC3CCCO3)c2)cs1 (configuration not stated)
cytotoxicity at 10 µM: -3.11%

Cc1ccc(CN2C[C@H](O)C[C@H]2c2nc(-c3ccc(F)cc3)no2)cc1
cytotoxicity at 10 µM: -0.456%

O=C(COc1ccc2c(c1)CCC2)NCc1ccco1
cytotoxicity at 10 µM: 2.98%

Cc1cnn(CCNc2cnc3ccccc3n2)c1
cytotoxicity at 10 µM: 11.4%

CN1C[C@@H](n2cnc(-c3ccccc3)c2-c2nccn2C)C[C@H]1C(=O)O
cytotoxicity at 10 µM: -0.338%

CNC(=O)COc1ccccc1CNCc1c(C)noc1C
cytotoxicity at 10 µM: 2.32%

CCN(C(=O)COC)C(c1cccnc1)c1ccc2c(c1)CCO2 (configuration not stated)
cytotoxicity at 10 µM: -12.4%

Cc1ncsc1CN1CC[C@H]2OCC[C@@]2(C(=O)NC(C)C)C1
cytotoxicity at 10 µM: 9.38%

CSc1ncc(C(=O)N2C[C@@H]3CC[C@H]2CN(S(=O)(=O)N(C)C)C3)cn1
cytotoxicity at 10 µM: 0.0773%

CC(C)N1CCC(c2n[nH]cc2S(C)(=O)=O)CC1
cytotoxicity at 10 µM: -7.22%

CNC(=O)C1CN(Cc2cc(C)on2)CCN(C(C)=O)C1 (configuration not stated)
cytotoxicity at 10 µM: -3.02%

CCCSc1ncc(-c2nccn2CCC(N)=O)cn1
cytotoxicity at 10 µM: -10.4%

N#Cc1ccsc1NC(=O)CN1CCn2c(nnc2C2CC2)C1
cytotoxicity at 10 µM: -14.5%

Cc1ccc(CNCc2nnc3n2CC(C(F)(F)F)CC3)cc1 (configuration not stated)
cytotoxicity at 10 µM: 6.84%

O=C(C1CC1)N1CCN2C[C@@H](CO)[C@H](c3ccccc3)[C@H]2C1
cytotoxicity at 10 µM: 8.52%

Cc1c(C(C)NC(=O)Nc2ccc(F)c(F)c2)cnn1C (configuration not stated)
cytotoxicity at 10 µM: -46.8%

Cc1cc(N2CCCC2c2nnc3n2CCCCC3)nc(C)n1 (configuration not stated)
cytotoxicity at 10 µM: 9.59%

O=C(NCc1nnc2n1CCC2)c1cccc(Br)c1
cytotoxicity at 10 µM: -0.115%

O=C(c1ccccc1F)N1C[C@@H]2COC[C@]2(COCc2cccnc2)C1
cytotoxicity at 10 µM: 6.27%

Cc1nccn1C1CCCN(C(=O)c2ccc3nnc(C)n3c2)C1 (configuration not stated)
cytotoxicity at 10 µM: 2.01%

Cc1nc(Nc2ncc(C)s2)cc(C2CCCN2)n1 (configuration not stated)
cytotoxicity at 10 µM: 82%

CC(=O)N1CCN(C(=O)CCc2cc(Br)cs2)CC1
cytotoxicity at 10 µM: -9.74%

CCc1nnc2n1CC(CNCC1CCCC1)CC2 (configuration not stated)
cytotoxicity at 10 µM: -3.98%

Cc1ccccc1Oc1ncccc1CNC(=O)Cn1cccnc1=O
cytotoxicity at 10 µM: -16.8%

CCCn1c(C)c(CC(=O)NC(C)(C)CO)c2c1CC(C)(C)CC2=O
cytotoxicity at 10 µM: -8.97%

CN(C)c1cnn(CC(=O)N2CCCCCC2)c(=O)c1
cytotoxicity at 10 µM: -10.6%

CCn1nc2c(cc1=O)CN(Cc1coc(-c3ccccc3)n1)CC2
cytotoxicity at 10 µM: -10.9%
